Screening data deposited in PubChem by several laboratories.
RAM network inh: blocks the yeast RAM network; S. cerevisiae dse1pr::URA3 reporter, 5-FOA growth OD615, 2 d; analog-sensitive cbk1-as2 kinase mutant strain; AID 868; 190,000 compounds, 1.8% hits; inhibition, % at 50 µM;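 active means inhibition above a set limit, 3 SD over mean compound inhibition, cut at about 8.4% in these data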;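 further: inhibition rescues growth on 5-FOA so higher OD means more RAM inhibition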
ABCG2 block: inhibitors of human ABCG2 transporter, ABCB1 counter-screen; AID 1325; 190,000 compounds, 0.1% hits; IgMXP3 cells, JC-1 efflux, flow cytometry; inhibition, % at 6.6 µM;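 active means inhibition above 80%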
Target sequence (Q9UNQ0 whole entry, looked up): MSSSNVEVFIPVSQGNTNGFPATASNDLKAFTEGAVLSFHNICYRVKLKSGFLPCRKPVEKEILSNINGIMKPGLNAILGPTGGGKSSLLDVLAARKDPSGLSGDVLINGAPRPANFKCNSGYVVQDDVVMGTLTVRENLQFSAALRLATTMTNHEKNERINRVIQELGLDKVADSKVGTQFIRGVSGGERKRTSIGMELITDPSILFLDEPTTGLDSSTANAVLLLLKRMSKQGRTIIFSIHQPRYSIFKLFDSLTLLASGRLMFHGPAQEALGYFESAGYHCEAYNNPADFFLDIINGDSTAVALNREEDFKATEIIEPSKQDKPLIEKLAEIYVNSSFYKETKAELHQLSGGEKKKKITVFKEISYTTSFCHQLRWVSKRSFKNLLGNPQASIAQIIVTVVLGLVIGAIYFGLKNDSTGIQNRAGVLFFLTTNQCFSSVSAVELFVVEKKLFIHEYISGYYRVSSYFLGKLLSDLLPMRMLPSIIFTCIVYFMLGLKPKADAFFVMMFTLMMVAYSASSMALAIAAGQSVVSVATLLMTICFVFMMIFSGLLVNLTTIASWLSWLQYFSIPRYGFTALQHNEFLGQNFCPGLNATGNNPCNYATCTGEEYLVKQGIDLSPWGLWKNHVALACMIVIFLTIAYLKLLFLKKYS
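Times: 10 min at 25 °C | Test system: Two drug-resistant human cell lines, ABCG2 and ABCB1 | Quantity: 3 million cells/mL final, two lines in 1:1 ratio | Signal: Flow cytometry, 530 nm JC-1 signal | Dosing: Compound at 6.6 µM | Controls: Nicardipine and DMSO wells | Reagent: JC-1 as fluorescent efflux pump substrate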
Arbovirus inh: blocks arbovirus infection; arbovirus infection cell-based antiviral screen; inhibition, % at 10 µM; 200,000 compounds, 0.37% hits; in the data active means inhibition above about 30%
ABCB1 inh: human ABCB1 inhibition, ABCG2 as counter-screen. AID 1326. CCRF-Adr cells, JC-1 efflux, flow cytometry. 190,000 compounds, 0.067% hits. inhibition, % at 6.6 µM; in the data active means inhibition above about 40%;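 further: higher value means more JC-1 retained so stronger ABCB1 efflux block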
ABCB1 single pt: inhibits human ABCB1 efflux, confirmed at single point; shares compounds with ABCG2 block; CCRF-Adr cells, JC-1 efflux, flow cytometry; inhibition, % at 6.6 µM; 270 compounds, 7% hits; AID 1451;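 active means inhibition of pump activity above 50%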
ABCG2 confirm: inhibits human ABCG2 efflux, confirmed at single point; shares compounds with ABCG2 block; IgMXP3 cells, JC-1 efflux, flow cytometry; inhibition, % at 6.6 µM; 270 compounds, 6% hits;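 active means inhibition above 50%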
IgMXP3 autofluor: counter-screen for ABCG2 inhibitors: compound fluorescence in IgMXP3 cells; 270 compounds, 30% hits; AID 1480; shares compounds with ABCG2 block; fluorescence at 6.6 µM; compound autofluorescence 488/530 nm, flow; stronger effect = higher value;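 active means fluorescence in ABCG2-expressing cells above the plate's control-well mean plus 3 SD, cut at about 15 in these data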
CCRF-Adr fluor: counter-screen for ABCB1 inhibitors: compound fluorescence in CCRF-Adr cells. shares compounds with ABCG2 block. compound autofluorescence 488/530 nm, flow cytometry; stronger effect = higher value. fluorescence at 6.6 µM. 270 compounds, 30% hits. AID 1483;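 active means fluorescence beyond the plate control mean plus 3 SD, with a fluorescence-to-maximum score over 2, cut at about 25 in these data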
Large screens that a line does not name were inactive (follow-up assays come after a bar, where shown). Sampled rows, rich in hits. Any-hit rate of the full collection: about 2.3%.

C=CCn1c(CNC(=O)c2ccccc2C)nnc1SCC(=O)NC1CCCC1	none
Nc1c(-c2ccccc2)c(CSc2nc3ccccc3[nH]2)nn1-c1ccc(Cl)cc1	ABCB1 inh 43.4 | ABCB1 single pt inactive | ABCG2 confirm inactive | IgMXP3 autofluor inactive | CCRF-Adr fluor inactive
CCCCC(=O)Nc1ccc(C(=O)Nc2ccc(OC)cc2[N+](=O)[O-])cc1	none
O=c1/c(=C\c2cccnc2)sc2nc3ccccc3n12	ABCG2 block 80.9 | ABCB1 single pt inactive | ABCG2 confirm inactive | IgMXP3 autofluor inactive | CCRF-Adr fluor inactive
O=C1CCCC2=C1C(c1ccc(Cl)cc1)n1c(s/c(=C\c3ccc4ccncc4c3)c1=O)=N2 (stereo not drawn)	none
CCCC(C(=O)NC1CCCC1)N(Cc1cccs1)C(=O)c1snc(C(N)=O)c1N (stereo not drawn)	none
Nc1nccnc1C(=O)OCC(=O)Nc1cccc(S(=O)(=O)N2CCCCC2)c1	none
CC(O)CNc1nc2c(c(=O)n(C)c(=O)n2C)n1Cc1cccc(Br)c1 (stereo not drawn)	ABCG2 block 91.3 | ABCB1 single pt inactive | ABCG2 confirm inactive | IgMXP3 autofluor inactive | CCRF-Adr fluor 114
CN(C)c1ccc(/C=c2\sc3nc(-c4ccccc4)nn3c2=O)cc1	ABCB1 inh 45.9 | ABCB1 single pt inactive | ABCG2 confirm inactive | IgMXP3 autofluor 79.6 | CCRF-Adr fluor 61.2
CCN(CC)c1nc(-c2cccc(OC)c2O)nc2ccccc12	ABCG2 block 82.6 | ABCB1 single pt inactive | ABCG2 confirm inactive | IgMXP3 autofluor 17 | CCRF-Adr fluor 108
Nc1c(C(=O)C2CC2)sc2nc(-c3cccs3)cc(C(F)(F)F)c12	ABCB1 inh 42.3 | ABCB1 single pt inactive | ABCG2 confirm inactive | IgMXP3 autofluor 92.2 | CCRF-Adr fluor 271
O=Cc1c(Cl)[nH]c(=O)n1-c1ccccc1	ABCG2 block 104.1 | ABCB1 single pt inactive | ABCG2 confirm inactive | IgMXP3 autofluor inactive | CCRF-Adr fluor inactive
NC(=S)N=Nc1c(O)[nH]c2ccc(F)cc12	none | ABCB1 single pt inactive | ABCG2 confirm inactive | IgMXP3 autofluor inactive | CCRF-Adr fluor inactive
COc1cccc(CNC(=O)C(=O)NCC(c2ccco2)N2CCOCC2)c1 (stereo not drawn)	ABCB1 inh 65.1 | ABCB1 single pt inactive | ABCG2 confirm inactive | IgMXP3 autofluor inactive | CCRF-Adr fluor inactive
OC1(c2cccc(C(F)(F)F)c2)CCN(c2ccc(-c3ccccc3)nn2)CC1	ABCG2 block 92.6 | ABCB1 single pt inactive | ABCG2 confirm inactive | IgMXP3 autofluor inactive | CCRF-Adr fluor 51.3
CCn1c(Cc2ccccc2)nnc1SCC(=O)Nc1nc2ccccc2s1	none
COc1cc(S(=O)(=O)Nc2ccc(C)cc2)ccc1N=Cc1c(C)[nH]n(-c2ccccc2)c1=O	none
CCOc1ccccc1C(=O)N(C)Cc1cc2ccccc2[nH]c1=O	none
COc1ccccc1Nc1nc2nonc2nc1N1CCCCC1C (stereo not drawn)	ABCG2 block 87.0 | ABCB1 single pt inactive | ABCG2 confirm inactive | IgMXP3 autofluor 30.3 | CCRF-Adr fluor inactive
C/C(CC(=O)NC1CCCCCC1)=N\NC(=O)c1cnccn1	none
COc1ccc(C(=O)Oc2cc3c4c(c2)C(C)=CC(C)(C)N4C(=O)C3=O)cc1OC	ABCG2 block 90.6 | ABCB1 single pt inactive | ABCG2 confirm inactive | IgMXP3 autofluor inactive | CCRF-Adr fluor inactive
CCN(CC)S(=O)(=O)c1ccc(C(=O)N(c2ccc(C)cc2)C2C=CS(=O)(=O)C2)cc1 (stereo not drawn)	none | ABCB1 single pt inactive | ABCG2 confirm inactive | IgMXP3 autofluor inactive | CCRF-Adr fluor inactive
COc1ccc(-c2c(C)oc3ccc(C)cc23)cc1	none
O=c1c(/C=C(\O)c2ccccc2)nc2ccccc2n1-c1ccccc1	ABCB1 inh 45.2 | ABCB1 single pt inactive | ABCG2 confirm inactive | IgMXP3 autofluor inactive | CCRF-Adr fluor 77.5
Cc1ccc(/C=C2\Oc3cc(OC(=O)N4CCOCC4)ccc3C2=O)cc1	none
